Assay results taken from article PMC9513682 (RSC Advances, 2022).

How the values were obtained:
B-RAF(V600E) = B-RAF(V600E) (Homo sapiens, UniProt P15056, V600E); assay: B-RAF; format: biochemical; conditions: for IC50: B-RAF (V600E) IC50, n = 3; for selectivity for B-RAFV600E kinase over B-RAF wild-type kinase: ratio of kinase IC50 values
[1] = tested on: phosphorylation of downstream ERK1/2 (pT202/Y204) in WM266.4 cells; assay: Cell-based B-RAFV600E kinase assay; conditions: for pERK 1/2: WM266.4 cell line, mean ± standard error of two experiments
Procedure, shortened: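 Phospho-ERK1/2 (pT202/Y204) and total ERK1/2 were measured by a single-step sandwich ELISA (affinity-tagged capture antibody, reporter-conjugated detector antibody). pERK was reported in ng/mL as duplicate determinations. % inhibition was calculated against untreated control cells, as mean ± S.E. of two experiments.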

WM266.4 melanoma cells = assay: MTT cytotoxicity assay, B-RAFV600E-mutated melanoma cells; format: cell-based; conditions: for potency against WM266.4 melanoma cells relative to dabrafenib: WM266.4 cells
Procedure, shortened: (§1)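 WM266.4 (B-RAFV600E) and Sk-mel-23 (B-RAF wild type) melanoma cells were grown in DMEM with FBS, penicillin and streptomycin at 37 °C under CO₂. […] MTT reagent was added and cells re-incubated; absorbance was read at 590 nm. IC50 was taken from concentration–inhibition curves (n = 3).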

B-RAF (wild-type) = B-RAF (wild-type) (Homo sapiens, UniProt P15056); assay: B-RAF; format: biochemical
Sk-mel-23 melanoma cells = assay: MTT cytotoxicity assay, B-RAF wild type melanoma cells; format: cell-based; conditions: Homo sapiens, SK-MEL-23, 48 h, read-out: Sk-mel-23 IC50
Procedure, shortened: as §1

B-RAF(V600E), sequence (P15056 whole entry V600E): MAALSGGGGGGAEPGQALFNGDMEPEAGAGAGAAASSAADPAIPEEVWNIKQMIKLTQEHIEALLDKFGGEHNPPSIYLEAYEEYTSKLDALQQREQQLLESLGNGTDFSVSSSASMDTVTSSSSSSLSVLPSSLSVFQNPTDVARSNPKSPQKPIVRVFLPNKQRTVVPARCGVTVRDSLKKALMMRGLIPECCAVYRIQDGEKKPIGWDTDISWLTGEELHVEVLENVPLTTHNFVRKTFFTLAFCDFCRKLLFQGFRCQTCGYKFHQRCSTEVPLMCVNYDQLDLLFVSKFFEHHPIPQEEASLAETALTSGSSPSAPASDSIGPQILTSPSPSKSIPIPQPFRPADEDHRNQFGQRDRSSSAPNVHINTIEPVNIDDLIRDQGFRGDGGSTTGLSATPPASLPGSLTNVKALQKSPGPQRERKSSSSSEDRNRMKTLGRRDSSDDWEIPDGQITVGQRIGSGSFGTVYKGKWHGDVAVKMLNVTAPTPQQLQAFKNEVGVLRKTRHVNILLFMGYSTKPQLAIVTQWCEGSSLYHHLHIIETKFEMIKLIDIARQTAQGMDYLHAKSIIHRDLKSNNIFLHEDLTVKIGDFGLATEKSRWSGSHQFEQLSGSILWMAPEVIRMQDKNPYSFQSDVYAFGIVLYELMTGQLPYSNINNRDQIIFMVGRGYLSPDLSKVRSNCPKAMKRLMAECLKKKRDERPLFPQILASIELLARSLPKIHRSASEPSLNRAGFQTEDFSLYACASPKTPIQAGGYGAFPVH
B-RAF (wild-type), sequence (P15056 whole entry): as the sequence (P15056 whole entry V600E) above, with E600V counted along it

Row | Structure (SMILES) | IC50 (B-RAF(V600E)) [nM] | selectivity for B-RAFV600E kinase over B-RAF wild-type kinase (B-RAF(V600E)) | IC50 (B-RAF (wild-type)) [nM] | potency against WM266.4 melanoma cells relative to dabrafenib (WM266.4 melanoma cells) | IC50 (Sk-mel-23 melanoma cells) [nM] | also measured
1 | Cc1ccc(C(CS(=O)(=O)c2ccccc2)=NNC(N)=S)cc1 [Compound 3, 2-Benzenesulfonyl-1-p-tolyl-ethanone thiosemicarbazone] | 115 ± 6 |  |  |  |  | 
2 | Cc1ccc(C(CS(=O)(=O)c2ccccc2)=NNc2nc(-c3ccc(OCCCCOc4ccc(-c5csc(NN=C(CS(=O)(=O)c6ccccc6)c6ccc(C)cc6)n5)cc4)cc3)cs2)cc1 [Compound 15, 1,1′-[1,4-Butanediylbis(oxy)]bis[4-(2-{[2-(benzenesulfonyl)-1-(p-tolyl)ethylidene]-hydrazino}thiazol-4-yl)benzene]] | 51.9 ± 2.7 | 5 fold | 251 ± 13.5 |  | 17600 ± 890 | cytotoxic potency toward WM266.4 rather than Sk-mel-23 melanoma cells (WM266.4 melanoma cells; WM266.4 (B-RAFV600E-mutated) versus Sk-mel-23 (B-RAF wild type)): equal potency
3 | NC(=S)NN=C(CS(=O)(=O)c1ccccc1)c1ccc(F)cc1 [Compound 17, 2-Benzenesulfonyl-1-(4-fluorophenyl)-ethanone thiosemicarbazone] | 68.2 ± 3.5 |  | 153 ± 8.2 | 11 fold | 12400 ± 630 | activity toward B-rafV600E as share of the activity of dabrafenib (B-RAF(V600E); relative to dabrafenib): 70%
4 | COc1ccc(-c2csc(NN=C(CS(=O)(=O)c3ccccc3)c3ccc(F)cc3)n2)cc1 [Compound 19, N-[2-Benzenesulfonyl-1-(4-fluorophenyl)-ethylidene]-N′-[4-(4-methoxyphenyl)thiazol-2-yl]-hydrazine] | 116 ± 8 |  |  |  |  | 
5 | CC(C)(C)c1nc(-c2cccc(NS(=O)(=O)c3c(F)cccc3F)c2F)c(-c2ccnc(N)n2)s1 [Dabrafenib, dabrafenib] |  |  |  |  | 9030 ± 460 | pERK 1/2 [1]: 0.769 ± 0.018 ng mL^−1; % inhibition of pERK 1/2 ([1]; WM266.4 cells, compared with the control cancer cells): 71.9%

The next lines start with results.

Row | IC50 (B-RAF(V600E)) [nM] | selectivity for B-RAFV600E kinase over B-RAF wild-type kinase (B-RAF(V600E)) | IC50 (B-RAF (wild-type)) [nM] | Structure (SMILES) | potency against WM266.4 melanoma cells relative to dabrafenib (WM266.4 melanoma cells) | IC50 (Sk-mel-23 melanoma cells) [nM] | also measured
6 | 199 ± 10 |  |  | Cc1ccc(C(CS(=O)(=O)c2ccccc2)=NNc2nc(C)c(N=Nc3ccccc3)s2)cc1 [Compound 7a, N-(2-Benzenesulfonyl-1-p-tolyl-ethylidene)-N′-(4-methyl-5-phenylazo-thiazol-2-yl)-hydrazine] |  |  | 
7 | 36.3 ± 1.9 | approximately four | 124 ± 6.6 | Cc1ccc(C(CS(=O)(=O)c2ccccc2)=NNc2nc(C)c(N=Nc3cccc(C)c3)s2)cc1 [Compound 7b, N-(2-Benzenesulfonyl-1-p-tolyl-ethylidene)-N′-(4-methyl-5-m-tolylazo-thiazol-2-yl)-hydrazine] | three to five | 7870 ± 400 | pERK 1/2 [1]: 1.339 ± 0.035 ng mL^−1
8 | 108 ± 5.6 |  |  | Cc1ccc(N=Nc2sc(NN=C(CS(=O)(=O)c3ccccc3)c3ccc(C)cc3)nc2C)cc1 [Compound 7c, N-(2-Benzenesulfonyl-1-p-tolyl-ethylidene)-N′-(4-methyl-5-p-tolylazo-thiazol-2-yl)-hydrazine] |  |  | 
9 | 84.9 ± 4.4 | approximately four | 361 ± 19.4 | Cc1ccc(C(CS(=O)(=O)c2ccccc2)=NNC2=NC(=O)C(=NNc3ccccc3)S2)cc1 [Compound 11a, 2-[N′-(2-Benzenesulfonyl-1-p-tolyl-ethylidene)-hydrazino]-5-(phenyl-hydrazono)-thiazol-4-one] | three to five | 430 ± 20 | 
10 | 185 ± 9.6 |  |  | Cc1ccc(C(CS(=O)(=O)c2ccccc2)=NNC2=NC(=O)C(=NNc3ccc(Cl)cc3)S2)cc1 [Compound 11b, 2-[N′-(2-Benzenesulfonyl-1-p-tolyl-ethylidene)-hydrazino]-5-[(4-chloro-phenyl)-hydrazono]-thiazol-4-one] |  |  | 
11 | 95.4 ± 5 |  | 229 ± 12.3 | Cc1ccc(C(CS(=O)(=O)c2ccccc2)=NNC2=NC(=O)C(=NNc3ccc([N+](=O)[O-])cc3)S2)cc1 [Compound 11c, 2-[N′-(2-Benzenesulfonyl-1-p-tolyl-ethylidene)-hydrazino]-5-[(4-nitro-phenyl)-hydrazono]-thiazol-4-one] | 11 fold | 22300 ± 1140 | 
12 | 23.1 ± 1.2 | approximately four | 97.9 ± 5.2 | Cc1ccc(C(CS(=O)(=O)c2ccccc2)=NN=C2N=C(c3ccc(Br)cc3)CS2)cc1 [Compound 13a, N-(2-Benzenesulfonyl-1-p-tolyl-ethylidene)-N′-[4-(4-bromo-phenyl)-5H-thiazol-2-ylidene]-hydrazine] | three to five | 50200 ± 2560 | 
13 | 206 ± 11 |  |  | Cc1ccc(C(CS(=O)(=O)c2ccccc2)=NN=C2N=C(c3ccc(C)cc3)CS2)cc1 [Compound 13b, N-(2-Benzenesulfonyl-1-p-tolyl-ethylidene)-N′-(4-p-tolyl-5H-thiazol-2-ylidene)-hydrazine] |  |  | 
